Measurements reported in paper PMC8148065 (Acta Pharmaceutica Sinica. B, 2020).
Entries after “also recorded” stand apart in the source; their conditions may differ. Values belong to the compound of their own block, whether it stands above or below them.

Experiments:
[1] = previously reported in mice ref 53; cited from earlier work
[2] = In vitro metabolic stability in mouse liver microsomes; assay type: in vitro ADME; conditions: for half-life at 1 μmol/L: pH 7.4
Outline: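 Mouse liver microsomes (0.5 mg/mL) were incubated with the test compound (1 μmol/L) and an NADPH regeneration system in phosphate buffer (1.0 mmol/L EDTA), pH 7.4. The reaction was started with NADPH and quenched at 5, 15, 30 and 45 min with acetonitrile plus internal standard. Samples were centrifuged, diluted in water and quantified by LC–MS/MS. t1/2 and CLint are means of duplicates.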

HMGCR [3] = target: T1, HMGCR (Homo sapiens, UniProt P04035); assay: Western blot of HMGCR level in HepG2 cells; assay type: cell-based
T1 sequence (P04035 1-888): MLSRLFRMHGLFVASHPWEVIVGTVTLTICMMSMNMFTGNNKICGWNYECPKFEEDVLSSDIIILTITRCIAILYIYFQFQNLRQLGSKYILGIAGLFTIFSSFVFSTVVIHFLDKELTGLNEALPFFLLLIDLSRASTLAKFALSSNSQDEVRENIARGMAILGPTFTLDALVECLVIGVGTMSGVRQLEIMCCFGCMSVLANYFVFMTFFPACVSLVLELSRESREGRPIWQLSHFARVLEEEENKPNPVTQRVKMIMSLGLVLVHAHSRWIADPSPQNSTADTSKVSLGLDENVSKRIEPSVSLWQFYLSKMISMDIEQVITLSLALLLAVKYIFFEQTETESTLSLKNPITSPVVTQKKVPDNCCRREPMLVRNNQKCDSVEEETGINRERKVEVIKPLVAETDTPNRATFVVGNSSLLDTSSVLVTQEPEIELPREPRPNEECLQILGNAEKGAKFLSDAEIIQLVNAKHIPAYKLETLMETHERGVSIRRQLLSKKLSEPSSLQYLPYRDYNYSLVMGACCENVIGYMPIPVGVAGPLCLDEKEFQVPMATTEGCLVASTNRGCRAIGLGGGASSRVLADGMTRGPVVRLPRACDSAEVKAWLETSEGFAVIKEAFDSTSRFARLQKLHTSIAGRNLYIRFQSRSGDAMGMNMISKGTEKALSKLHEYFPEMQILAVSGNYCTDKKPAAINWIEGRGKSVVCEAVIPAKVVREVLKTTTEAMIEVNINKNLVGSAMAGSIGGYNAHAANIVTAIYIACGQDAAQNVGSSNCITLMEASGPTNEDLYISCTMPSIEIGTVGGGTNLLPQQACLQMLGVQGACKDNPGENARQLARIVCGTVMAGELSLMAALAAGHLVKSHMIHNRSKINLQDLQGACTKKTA

HMGCR [4] = target: T2, HMGCR (Mus musculus, UniProt Q01237); assay: Hepatic HMGCR level by Western blot in MFD-fed mice; assay type: in vivo, C57BL/6 mice; conditions: 20 mg/kg p.o. once daily 5 weeks, 16 h after final gavage
T2 sequence (Q01237 1-887): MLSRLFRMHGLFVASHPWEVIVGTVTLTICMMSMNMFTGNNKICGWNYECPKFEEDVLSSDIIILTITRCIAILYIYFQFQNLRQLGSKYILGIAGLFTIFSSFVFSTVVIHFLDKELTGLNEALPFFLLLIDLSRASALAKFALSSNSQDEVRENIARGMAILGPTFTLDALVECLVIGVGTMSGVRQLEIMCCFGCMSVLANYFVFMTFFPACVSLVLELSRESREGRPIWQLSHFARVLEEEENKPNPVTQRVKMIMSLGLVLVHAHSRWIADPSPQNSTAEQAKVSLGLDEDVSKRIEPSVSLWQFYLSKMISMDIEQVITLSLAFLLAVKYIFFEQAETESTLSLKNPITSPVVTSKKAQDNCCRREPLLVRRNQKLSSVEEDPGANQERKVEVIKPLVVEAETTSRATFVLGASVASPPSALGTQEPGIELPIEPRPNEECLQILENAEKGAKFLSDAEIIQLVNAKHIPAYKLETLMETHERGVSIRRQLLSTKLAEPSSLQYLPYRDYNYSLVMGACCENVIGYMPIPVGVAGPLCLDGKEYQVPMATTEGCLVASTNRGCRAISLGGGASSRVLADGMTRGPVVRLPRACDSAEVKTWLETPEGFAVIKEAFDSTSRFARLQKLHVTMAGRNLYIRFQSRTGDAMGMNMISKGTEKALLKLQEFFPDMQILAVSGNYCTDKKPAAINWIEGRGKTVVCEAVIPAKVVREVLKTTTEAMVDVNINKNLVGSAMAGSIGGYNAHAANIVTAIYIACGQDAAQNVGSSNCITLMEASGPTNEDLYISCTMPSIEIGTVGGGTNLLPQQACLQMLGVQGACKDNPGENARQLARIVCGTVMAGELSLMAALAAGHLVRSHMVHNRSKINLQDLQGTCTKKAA

[5] = test system: MFD-induced hypercholesterolemia; assay: MFD-induced mouse model of hypercholesterolemia; assay type: in vivo, C57BL/6 mice; conditions: MFD mice
Outline: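 Male C57BL/6 mice (20–24 g) were fed medium-fat diet (12% fat, 0.5% sodium cholate, 1.25% cholesterol) with 3 weeks' induction. Survival, body weight and food intake were logged weekly. Sixteen hours post-dose, retro-orbital serum TC, LDL-C and TG were measured on an automated analyser (one-way ANOVA, mean ± SD).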

[6] = target: T3, recombinant HMGCR protein (Homo sapiens, UniProt P04035); assay: HMG-CoA reductase activity assay; assay type: biochemical
T3 sequence (P04035 426-888 limits assumed): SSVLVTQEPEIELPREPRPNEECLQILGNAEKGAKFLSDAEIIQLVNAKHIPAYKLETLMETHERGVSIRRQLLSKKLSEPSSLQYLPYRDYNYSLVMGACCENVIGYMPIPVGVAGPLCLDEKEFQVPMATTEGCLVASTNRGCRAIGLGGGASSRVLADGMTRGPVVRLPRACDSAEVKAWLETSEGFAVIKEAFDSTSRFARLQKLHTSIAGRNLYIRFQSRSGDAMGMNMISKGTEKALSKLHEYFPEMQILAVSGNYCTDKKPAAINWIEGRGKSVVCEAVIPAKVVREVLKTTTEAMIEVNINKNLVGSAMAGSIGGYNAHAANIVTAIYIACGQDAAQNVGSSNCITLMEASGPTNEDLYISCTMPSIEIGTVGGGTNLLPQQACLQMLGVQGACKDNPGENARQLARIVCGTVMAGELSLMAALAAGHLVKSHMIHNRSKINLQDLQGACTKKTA

[7] = Chemical stability in saline; assay type: physicochemical; conditions: pH 7.4, 37 °C, 24 h

Structure (SMILES): CC[C@H](C)C(=O)O[C@H]1C[C@@H](C)C=C2C=C[C@H](C)[C@H](CC[C@@H](O)C[C@@H](O)CC(=O)O)[C@H]21 [lovastatin acid]
- Tmax [1]: 90 min

- CLint ([2]; mouse liver microsomes, mean of duplicate): 7516 mL/min/kg
- half-life at 1 μmol/L ([2]; mouse, liver microsomes): 0.73 min
- Hepatic HMGCR level (HMGCR [4]): retained high HMGCR level
Structure (SMILES): CC[C@H](C)C(=O)O[C@H]1C[C@@H](C)C=C2C=C[C@H](C)[C@H](CC[C@@H]3C[C@@H](O)CC(=O)O3)[C@H]21 [Lovastatin, lovastatin, reference compound]
- Effect on HMGCR expression (HMGCR [3]; HepG2 cells, range of concentrations (0.1, 1, 3, 10 μmol/L), 16 h): remarkably upregulated HMGCR in a dose-dependent manner
- Tmax [1]: 120 min

Structure (SMILES): Cc1ncsc1-c1ccc(CNC(=O)[C@@H]2C[C@@H](O)CN2C(=O)[C@@H](NC(=O)CCCCCCCCCCNC(=O)O[C@H]2C[C@@H](C)C=C3C=C[C@H](C)[C@H](CC[C@@H]4C[C@@H](O)CC(=O)O4)[C@H]32)C(C)(C)C)cc1 [Compound 21b, (1S,3R,7S,8S,8aR)-8-(2-((2R,4R)-4-Hydroxy-6-oxotetrahydro-2H-pyran-2-yl)ethyl)-3,7-dimethyl-1,2,3,7,8,8a-hexahydronaphthalen-1-yl (11-(((S)-1-((2S,4R)-4-hydroxy-2-((4-(4-methylthiazol-5-yl)benzyl)carbamoyl)pyrrolidin-1-yl)-3,3-dimethyl-1-oxobutan-2-yl)amino)-11-oxoundecyl)carbamate]
- half-life at 1 μmol/L ([2]; mouse, liver microsomes): 4.18 min
- CLint scaled at 1 μmol/L ([2]; mouse, liver microsomes, pH 7.4, CLint (mL/min/kg), mouse liver microsomes, mean of duplicate): 416 mL/min/kg
- Dmax at 1 µM (HMGCR [3]; HepG2, read-out: maximum degradation (Dmax)): 56%
- Serum total cholesterol (TC), LDL-C and triglyceride (TG) ([5]; 20 mg/kg p.o. once daily, 5 weeks): moderate decrease
- Serum TC and cholesteryl esters ([5]; 60 mg/kg p.o. once daily, 5 weeks): significantly reduced to lower levels
- Hepatic TC and TG ([5]; 20 or 60 mg/kg p.o. once daily, 5 weeks): reduced hepatic TC and TG in a dose-dependent manner
- Tolerability (body weight and food intake) ([5]; oral once a day for 5 weeks): well tolerated; also recorded: no apparent change of body weight and food intake
- Steatosis and lipid deposition in liver sections (H&E, oil red O) ([5]; p.o. once daily, 5 weeks): ameliorated MFD-induced steatosis and lipid deposition
- IC50 [6]: 1320 nM
- Hepatic HMGCR level (HMGCR [4]): robust HMGCR degradation

- IC50 [6]: 1880 nM
- Chemical stability (decomposition) [7]: over half decomposition
Structure (SMILES): C[C@H]1C=C2C=C[C@H](C)[C@H](CC[C@@H]3C[C@@H](O)CC(=O)O3)[C@H]2[C@@H](OC(=O)NCCOCCOCCNc2cccc3c2C(=O)N(C2CCC(=O)NC2=O)C3=O)C1 (stereo partly drawn) [Compound 16b, (1S,3R,7S,8S,8aR)-8-(2-((2R,4R)-4-Hydroxy-6-oxotetrahydro-2H-pyran-2-yl)ethyl)-3,7-dimethyl-1,2,3,7,8,8a-hexahydronaphthalen-1-yl (2-(2-(2-((2-(2,6-dioxopiperidin-3-yl)-1,3-dioxoisoindolin-4-yl)amino)ethoxy)ethoxy)ethyl)carbamate]

- IC50 [6]: 1250 nM
Structure (SMILES): C[C@H]1C=C2C=C[C@H](C)[C@H](CC[C@@H]3C[C@@H](O)CC(=O)O3)[C@H]2[C@@H](OC(=O)NCCCOCCOCCOCCCNc2cccc3c2C(=O)N(C2CCC(=O)NC2=O)C3=O)C1 (stereo partly drawn) [Compound 16a, (1S,3R,7S,8S,8aR)-8-(2-((2R,4R)-4-Hydroxy-6-oxotetrahydro-2H-pyran-2-yl)ethyl)-3,7-dimethyl-1,2,3,7,8,8a-hexahydronaphthalen-1-yl (3-(2-(2-(3-((2-(2,6-dioxopiperidin-3-yl)-1,3-dioxoisoindolin-4-yl)amino)propoxy)ethoxy)ethoxy)propyl)carbamate]

- IC50 [6]: 1560 nM
Structure (SMILES): Cc1ncsc1-c1ccc(CNC(=O)[C@@H]2C[C@@H](O)CN2C(=O)[C@@H](NC(=O)CCCCCCCNC(=O)O[C@H]2C[C@@H](C)C=C3C=C[C@H](C)[C@H](CC[C@@H]4C[C@@H](O)CC(=O)O4)[C@H]32)C(C)(C)C)cc1 [Compound 21a, (1S,3R,7S,8S,8aR)-8-(2-((2R,4R)-4-Hydroxy-6-oxotetrahydro-2H-pyran-2-yl)ethyl)-3,7-dimethyl-1,2,3,7,8,8a-hexahydronaphthalen-1-yl (8-(((S)-1-((2S,4R)-4-hydroxy-2-((4-(4-methylthiazol-5-yl)benzyl)carbamoyl)pyrrolidin-1-yl)-3,3-dimethyl-1-oxobutan-2-yl)amino)-8-oxooctyl)carbamate]

- IC50 [6]: 2490 nM
Structure (SMILES): C[C@H]1C=C2C=C[C@H](C)[C@H](CC[C@@H]3C[C@@H](O)CC(=O)O3)[C@H]2[C@@H](OC(=O)NCCCNc2cccc3c2C(=O)N(C2CCC(=O)NC2=O)C3=O)C1 (stereo partly drawn) [Compound 16c, (1S,3R,7S,8S,8aR)-8-(2-((2R,4R)-4-Hydroxy-6-oxotetrahydro-2H-pyran-2-yl)ethyl)-3,7-dimethyl-1,2,3,7,8,8a-hexahydronaphthalen-1-yl (3-((2-(2,6-dioxopiperidin-3-yl)-1,3-dioxoisoindolin-4-yl)amino)propyl)carbamate]
